The record followed here is ChEMBL document CHEMBL4028912, “Novel Aryl Substituted Pyrazoles as Small Molecule Inhibitors of Cytochrome P450 CYP121A1: Synthesis and Antimycobacterial Evaluation” (J Med Chem, 2017).

Assay [1] is described as follows: Binding affinity to Mycobacterium tuberculosis CYP121A1 expressed in Escherichia coli TG1 (DE3) by UV-visible scanning spectrophotometric analysis. In short, it runs like this: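 Purified CYP121A1 (typically 3–5 μM) in 100 mM KPi, 200 mM KCl, pH 7.85, 0.004% Triton X-100, at 28 °C. Ligand added stepwise from DMSO stocks until no further spectral change. ΔAmax (peak minus trough of difference spectra) was plotted against [ligand] and fitted to a hyperbolic or Hill equation. Triplicate titrations were run and Kd was averaged.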

In assay [2] the test system is Mycobacterium tuberculosis. Nature of the assay: Binding affinity to Mycobacterium tuberculosis CYP121A1 expressed in Escherichia coli TG1 (DE3) assessed as Soret peak shift by UV-visible scanning spectrophotometric analysis. The method in brief: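 Purified CYP121A1 (typically 3–5 μM) titrated at 28 °C in 100 mM KPi, 200 mM KCl, pH 7.85, 0.004% Triton X-100. Ligand added stepwise from DMSO stocks until saturation. Spectra 250–800 nm were recorded. Soret shift was judged from the difference spectra, with a red shift taken as type II.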

Assay [3] concerns Mycobacterium tuberculosis. Nature of the assay: Antimycobacterial activity against Mycobacterium tuberculosis H37Rv after 7 days by resazurin microtiter assay. The assay is classed as functional. The conditions noted are these: 168 h. The method in brief:
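M. tuberculosis H37Rv grown in 7H9 with 10% OADC at 37 °C to mid-log (OD600 0.4–0.6). Inoculum adjusted to McFarland no. 1, diluted 1:20. Compounds from DMSO stocks, final 0.39–100 μg/mL; rifampicin 0.004–1 μg/mL as control. After 7 days at 37 °C, 0.01% resazurin added, read 24 h later by fluorescence (530/590 nm). MIC = lowest concentration giving 90% inhibition.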
In general terms: Alamar Blue is a resazurin reagent that responds to reducing activity.

Each structure is given as a SMILES string. In brackets after ≈: the same amount, converted by molar mass. Activity calls are given as the source filed them. The rule behind the calls is not given here.

The Kd is the equilibrium constant for the complex coming apart. Lower therefore signals a tighter complex. One may read the MIC90 as an inhibitory concentration at the 90% level, which refers to growth in some studies and to a panel of isolates in others. Low readings indicate higher susceptibility, high ones lower susceptibility. For the compound `Cc1ccc(-c2nn(-c3ccccc3)cc2Cn2cncn2)cc1`, in assay [1], the dissociation constant Kd was 187 µM. In addition, the Activity in assay [2] fell in the range of 416 to 418 nm. This compound also had an MIC90 in assay [3] greater than 100 µg/mL.
For the compound `COc1ccc(-c2nn(-c3ccccc3)cc2C(=O)NCCn2ccnc2)cc1`, the Kd in assay [1] worked out at 314 µM. Besides, the Activity in assay [2] was in the range of 416 to 418 nm. In assay [3], this compound registered an MIC90 of 100 µg/mL (≈ 258 µM).
On the same counts, the results for `Fc1ccc(-c2nn(-c3ccccc3)cc2Cn2cncn2)cc1` are 35.6 µM, 416 to 423 nm and 25 µg/mL (≈ 78.3 µM).
For `c1ccc(-c2nn(-c3ccccc3)cc2Cn2cncn2)cc1`, in that order: 73.5 µM, 416 to 422 nm and 50 µg/mL (≈ 166 µM).
On the same counts, the results for `Ic1ccc(-c2nn(-c3ccccc3)cc2Cn2ccnc2)cc1` are 13.6 µM, 416 to 422 nm and 6.25 µg/mL (≈ 14.7 µM).
Consider `c1ccc(-c2nn(-c3ccccc3)cc2Cn2ccnc2)cc1`, for which the Kd in assay [1] was 2.63 µM. Further, the Activity in assay [2] lay within 416 to 424 nm. In assay [3], the MIC90 amounted to 12.5 µg/mL (≈ 41.6 µM).
With `O=C(NCCn1ccnc1)c1cn(-c2ccccc2)nc1-c1ccc(F)cc1`, the outcome in assay [2] was inactive. Moreover, the MIC90 in assay [3] was greater than 100 µg/mL.
On to `Ic1ccc(-c2nn(-c3ccccc3)cc2Cn2cncn2)cc1`, for which the result in assay [2] was inactive. In assay [3], this compound gave an MIC90 of 50 µg/mL (≈ 117 µM).
Regarding `Clc1ccccc1C(c1ccccc1)(c1ccccc1)n1ccnc1` [CLOTRIMAZOLE], the MIC90 in assay [3] worked out at 20 µg/mL (≈ 58 µM).
Still for that read-out and setting: for `OC(Cn1cncn1)(Cn1cncn1)c1ccc(F)cc1F` [FLUCONAZOLE] the value was greater than 100 µg/mL.
Compound `Clc1ccc(-c2nn(-c3ccccc3)cc2Cn2ccnc2)cc1` came in with a Kd in assay [1] of 7.42 µM. Moreover, the Activity in assay [2] fell in the range of 416 to 422 nm. Also, the MIC90 in assay [3] worked out at 12.5 µg/mL (≈ 37.3 µM).
For `Brc1ccc(-c2nn(-c3ccccc3)cc2Cn2ccnc2)cc1`, in that order: 19.5 µM, 416 to 420 nm and 6.25 µg/mL (≈ 16.5 µM).
For `Cc1ccc(-c2nn(-c3ccccc3)cc2C(=O)NCCn2ccnc2)cc1`, in that order: 290 µM, 416 to 418 nm and greater than 100 µg/mL.
`COc1ccc(-c2nn(-c3ccccc3)cc2Cn2cncn2)cc1`: the Kd in assay [1] was determined as 96.5 µM. Moreover, the Activity in assay [2] is 416 to 420 nm. For the same compound, the MIC90 in assay [3] turned out to be 25 µg/mL (≈ 75.4 µM).
Consider `O=C(NCCn1ccnc1)c1cn(-c2ccccc2)nc1-c1ccc(Cl)cc1`, for which the outcome in assay [2] was inactive. This compound came in with an MIC90 in assay [3] greater than 100 µg/mL.
On to `Brc1ccc(-c2nn(-c3ccccc3)cc2Cn2cncn2)cc1`, for which, in assay [1], binding was characterised by a dissociation constant (Kd) of 193 µM. Moreover, in assay [2], the Activity lay within 416 to 418 nm. Besides, the MIC90 in assay [3] amounted to 25 µg/mL (≈ 65.7 µM).
For `O=C(NCCn1ccnc1)c1cn(-c2ccccc2)nc1-c1ccccc1`, in that order: 394 µM, 416 to 418 nm and greater than 100 µg/mL.
For `Clc1ccc(-c2nn(-c3ccccc3)cc2Cn2cncn2)cc1`, in that order: 83.8 µM, 416 to 421 nm and 25 µg/mL (≈ 74.4 µM).
Take `Fc1ccc(-c2nn(-c3ccccc3)cc2Cn2ccnc2)cc1`: in assay [1], the equilibrium dissociation constant (Kd) is 4.16 µM. In addition, in assay [2], the Activity was in the range of 416 to 424 nm. Besides, in assay [3], the MIC90 was 25 µg/mL (≈ 78.5 µM).
In the case of `N#Cc1ccc(-c2nn(-c3ccccc3)cc2Cn2cncn2)cc1`, the result in assay [2] was inactive. The compound further gave an MIC90 in assay [3] greater than 100 µg/mL.
`Cc1ccc(-c2nn(-c3ccccc3)cc2Cn2ccnc2)cc1` displayed an equilibrium dissociation constant (Kd) in assay [1] of 5.36 µM. For the same compound, the Activity in assay [2] lay within 416 to 422 nm. The MIC90 in assay [3] was determined as 12.5 µg/mL (≈ 39.8 µM).
On the same counts, the results for `N#Cc1ccc(-c2nn(-c3ccccc3)cc2Cn2ccnc2)cc1` are 45.9 µM, 416 to 418 nm and 100 µg/mL (≈ 307 µM).
For `COc1ccc(-c2nn(-c3ccccc3)cc2Cn2ccnc2)cc1`, in that order: 11.4 µM, 416 to 421 nm and 25 µg/mL (≈ 75.7 µM).
